The source made the active and inactive calls. The rule behind the calls is not given here.

The subject of series [1] is MDA-MB-231. As to the kind of experiment: Antiproliferative activity against human MDA-MB-231 cells assessed as reduction in cell viability measured after 48 hrs by MTS assay. The class given is functional, cell-based. Particulars: MDA-MB-231, 48 h. The essentials:
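Concentration–response in MDA-MB-231 cells across a wide concentration range. The dose–response data are used to calculate IC50 for proliferation (MTS).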

Series [2] concerns MDA-MB-231. As to the kind of experiment: Antiproliferative activity against human MDA-MB-231 cells assessed as reduction in cell viability at 25 to 50 uM measured after 48 hrs by MTS assay. The class given is functional, cell-based. The conditions noted are these: dose microM 25-50, time 48.0 hrs. Summed up: (§1)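 MDA-MB-231 cells exposed to compounds at 25 and 50 μM for 48 h. Viability is compared with a DMSO-treated control. Mean ± SEM from three separate experiments; significance vs control.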
(Tetrazolium assays rely on reduction of a dye to a coloured formazan, in cell work by metabolically active cells.)

In series [3] the test system is Vero. As to the kind of experiment: Cytotoxicity against African green monkey Vero cells assessed as reduction in cell viability measured after 72 hrs by resazurin assay. The class given is cell-based. Particulars: chlorocebus sabaeus.
For series [4], the system named is Vero. As to the kind of experiment: Cytotoxicity against African green monkey Vero cells assessed as reduction in cell viability measured at 129 uM after 72 hrs by resazurin assay relative to control. The class given is cell-based. Particulars: chlorocebus sabaeus. For orientation: Alamar Blue is a resazurin reagent that responds to reducing activity.
Series [5] has as its system MDA-MB-231. As to the kind of experiment: Induction of apoptotic cell death in human MDA-MB-231 cells at 20 uM measured after 48 hrs by annexicV-FITC/propidium iodide staining based flow cytometry analysis. The class given is functional. (Flow cytometry measures light scatter and fluorescence of single cells or particles in a stream.)
Series [6] has as its system MDA-MB-231. As to the kind of experiment: Cell cycle arrest in human MDA-MB-231 cells assessed as accumulation at G2/M phase at 9 uM measured after 24 hrs by RNaseA/propidium iodide staining based flow cytometry analysis relative to control. Format: functional. The essentials: (§2)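 MDA-MB-231 cells treated 24 h with 10 μM or 9 μM test agent or DMSO control. Cell cycle distribution is read by flow cytometry and expressed as percentage change from control. Mean ± SEM, three separate experiments; p vs DMSO control.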

Series [7] in a line: Selectivity ratio of cytotoxicity against African green monkey Vero cells assessed as reduction in cell viability measured after 72 hrs by resazurin assay to antiproliferative activity against human MDA-MB-231 cells assessed as reduction in cell viability measured after 48 hrs by MTS assay. Particulars: Vero cells versus MDA-MB-231 cells. Format: toxicity, cell-based.
For series [8], the system named is MDA-MB-231. As to the kind of experiment: Induction of apoptosis in human MDA-MB-231 cells assessed as healthy cells at 20 uM measured after 48 hrs by annexicV-FITC/propidium iodide staining based flow cytometry analysis (reference value: 87.4 %). The class given is functional.
For series [9], the system named is MDA-MB-231. As to the kind of experiment: Induction of apoptosis in human MDA-MB-231 cells assessed as late apoptotic cells at 20 uM measured after 48 hrs by annexicV-FITC/propidium iodide staining based flow cytometry analysis (reference value: 4.4 %). The class given is functional.
Series [10] concerns MDA-MB-231. As to the kind of experiment: Induction of apoptosis in human MDA-MB-231 cells assessed as necrotic cells at 20 uM measured after 48 hrs by annexicV-FITC/propidium iodide staining based flow cytometry analysis (reference value: 2.4 %). Format: functional.
Series [11] has as its system MDA-MB-231. As to the kind of experiment: Cell cycle arrest in human MDA-MB-231 cells assessed as decrease in cell population at G0/G1 phase at 9 uM measured after 24 hrs by RNaseA/propidium iodide staining based flow cytometry analysis. Format: functional. The essentials:
as §2

In series [12] the test system is MDA-MB-231. As to the kind of experiment: Antiproliferative activity against human MDA-MB-231 cells assessed as reduction in cell viability at 5 uM measured after 48 hrs by MTS assay. The class given is functional, cell-based.
Series [13] has as its system MDA-MB-231. As to the kind of experiment: Induction of apoptosis in human MDA-MB-231 cells assessed as early apoptotic cells at 20 uM measured after 48 hrs by annexicV-FITC/propidium iodide staining based flow cytometry analysis (reference value: 5.8 %). Format: functional.
Series [14] concerns Vero. As to the kind of experiment: Cytotoxicity against African green monkey Vero cells assessed as reduction in cell viability measured at 168 uM after 72 hrs by resazurin assay relative to control. The class given is cell-based. The conditions noted are these: chlorocebus sabaeus.
The subject of series [15] is MDA-MB-231. As to the kind of experiment: Cell cycle arrest in human MDA-MB-231 cells at 10 uM measured after 24 hrs by RNaseA/propidium iodide staining based flow cytometry analysis. The class given is functional. The essentials: as §2
Series [16] relates to MDA-MB-231. As to the kind of experiment: Antiproliferative activity against human MDA-MB-231 cells assessed as reduction in cell viability at 50 uM measured after 48 hrs by MTS assay. The class given is functional, cell-based. The essentials: as §1
The nature of series [17]: Aqueous solubility of the compound. Format: physicochemical. The conditions noted are these: buffer.

Turning to `CC1(C)C[C@H]2[C@H]1CC[C@@]1(C)CCC[C@]2(N)C1`, in the series with MDA-MB-231 [1], the half-maximal inhibitory concentration (IC50) (commonly the concentration needed to halve the response being measured) turned out to be 34.9 µM. Moreover, the outcome with MDA-MB-231 [2] was Active.
As to `CC1(C)C[C@H](NC(=O)CCl)[C@]23CC[C@@H](NC(=O)CCl)[C@@](C)(CC[C@@H]12)C3`, the Activity is 129 µM in the series with Vero [3]; 88% in the series on Vero [4]; 91% in the series on MDA-MB-231 [6]; 7.6% with MDA-MB-231 [8]; 74.3% in the series with MDA-MB-231 [9]; 4.6% with MDA-MB-231 [10]. Moreover, the Activity with MDA-MB-231 [13] is on record as 13.5%. Besides, the outcome in the series on MDA-MB-231 [5], with MDA-MB-231 [2] and in the series with MDA-MB-231 [11] was Active. Further, the IC50 with MDA-MB-231 [1] turned out to be 8.2 µM. Moreover, the selectivity ratio in series [7] was 25. The inhibition entry in the series on MDA-MB-231 [12] was “Active”.
With `CC1(C)C[C@H](NC(=O)CCl)[C@]23CCC[C@@](C)(CC[C@@H]12)C3`, the Activity is 168 µM in the series with Vero [3]; 89% with Vero [14]; 57.8% with MDA-MB-231 [8]; 13.9% in the series on MDA-MB-231 [9]; 18.4% with MDA-MB-231 [10]; 9.9% in the series on MDA-MB-231 [13]. Further, the IC50 in the series with MDA-MB-231 [1] was 9.7 µM. In addition, the result in the series with MDA-MB-231 [15] was inactive. In addition, in series [7], the selectivity ratio turned out to be 33. In addition, in the series with MDA-MB-231 [2], the result was Active. Further, in the series with MDA-MB-231 [12], the inhibition entry is “Active”.
As for `CC1(C)C[C@H](NCc2ccccc2)[C@]23CCC[C@@](C)(CC[C@@H]12)C3`, in the series on MDA-MB-231 [1], the IC50 was 23.6 µM. Further, the outcome in the series on MDA-MB-231 [2] was Active.
The corresponding values for `CCCCN[C@]12CCC[C@](C)(CC[C@@H]3[C@@H]1CC3(C)C)C2` are 37.3 µM and “Active”.
On to `CCCCCN[C@]12CCC[C@](C)(CC[C@@H]3[C@@H]1CC3(C)C)C2`, for which, in the series with MDA-MB-231 [16], the result was Active. Further, in series [17], the solubility result is “Insoluble”.
`CCCN[C@]12CCC[C@](C)(CC[C@@H]3[C@@H]1CC3(C)C)C2`: the IC50 with MDA-MB-231 [1] amounted to 45.9 µM. For the same compound, the outcome with MDA-MB-231 [2] was Active.
On to `CC1(C)C[C@H]2[C@H]1CC[C@@]1(C)CCC[C@]2(NC(=O)CCl)C1`, for which, in the series on MDA-MB-231 [1], the IC50 was determined as 21.4 µM. Also, in the series with MDA-MB-231 [2], the result was Active.
Take `CCCCC(=O)N[C@]12CCC[C@](C)(CC[C@@H]3[C@@H]1CC3(C)C)C2`: the IC50 with MDA-MB-231 [1] was 55.3 µM. The result in the series on MDA-MB-231 [2] was Active.

The record behind these values is ChEMBL document CHEMBL4699388, “Antiproliferative activities of tricyclic amides derived from beta-caryophyllene via the Ritter reaction against MDA-MB-231 breast cancer cells” (RSC Med Chem, 2020).
